Source: ChEMBL document CHEMBL1145212, “Fluorinated diaryl sulfides as serotonin transporter ligands: synthesis, structure-activity relationship study, and in vivo evaluation of fluorine-18-labeled compounds as PET imaging agents” (J Med Chem, 2005)

Experiments:
Type in all cases: cell-based
[1] = target: Sodium-dependent noradrenaline transporter (Homo sapiens, UniProt P23975); assay: In vitro displacement of [3H]nisoxetine from human norepinephrine transporter expressed in HEK293 cells
Summary of the method: (§1)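 Competitive binding using cloned human transporters expressed in HEK-293 cells. NET was labelled with [³H]nisoxetine and DAT with [³H]GBR12935, following a previously published procedure.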

[2] = target: Sodium-dependent dopamine transporter (Homo sapiens, UniProt Q01959); assay: In vitro displacement of [3H]GBR-12935 from human dopamine transporter expressed in HEK293 cells; summary of the method: as §1
[3] = target: Sodium-dependent serotonin transporter (Homo sapiens, UniProt P31645); assay: In vitro displacement of [3H]paroxetine from human serotonin transporter expressed in HEK293 cells
Chain of Sodium-dependent serotonin transporter (P31645 whole entry): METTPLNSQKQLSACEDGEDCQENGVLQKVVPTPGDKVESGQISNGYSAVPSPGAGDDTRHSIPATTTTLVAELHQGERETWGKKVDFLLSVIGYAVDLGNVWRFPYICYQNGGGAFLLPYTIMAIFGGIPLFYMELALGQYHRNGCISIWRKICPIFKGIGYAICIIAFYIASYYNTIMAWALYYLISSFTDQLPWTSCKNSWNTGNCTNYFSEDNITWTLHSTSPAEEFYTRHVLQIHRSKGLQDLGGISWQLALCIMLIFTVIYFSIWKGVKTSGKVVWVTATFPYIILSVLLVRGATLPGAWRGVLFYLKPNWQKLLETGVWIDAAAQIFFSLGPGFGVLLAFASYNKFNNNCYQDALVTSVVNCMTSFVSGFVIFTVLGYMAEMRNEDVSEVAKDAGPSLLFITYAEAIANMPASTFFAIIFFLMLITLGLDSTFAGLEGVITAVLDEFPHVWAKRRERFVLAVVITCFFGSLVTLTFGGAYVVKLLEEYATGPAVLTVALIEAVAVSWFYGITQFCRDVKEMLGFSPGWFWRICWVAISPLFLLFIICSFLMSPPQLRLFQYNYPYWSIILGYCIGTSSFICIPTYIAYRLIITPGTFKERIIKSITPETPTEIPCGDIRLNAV

Chain of Sodium-dependent dopamine transporter (Q01959 whole entry): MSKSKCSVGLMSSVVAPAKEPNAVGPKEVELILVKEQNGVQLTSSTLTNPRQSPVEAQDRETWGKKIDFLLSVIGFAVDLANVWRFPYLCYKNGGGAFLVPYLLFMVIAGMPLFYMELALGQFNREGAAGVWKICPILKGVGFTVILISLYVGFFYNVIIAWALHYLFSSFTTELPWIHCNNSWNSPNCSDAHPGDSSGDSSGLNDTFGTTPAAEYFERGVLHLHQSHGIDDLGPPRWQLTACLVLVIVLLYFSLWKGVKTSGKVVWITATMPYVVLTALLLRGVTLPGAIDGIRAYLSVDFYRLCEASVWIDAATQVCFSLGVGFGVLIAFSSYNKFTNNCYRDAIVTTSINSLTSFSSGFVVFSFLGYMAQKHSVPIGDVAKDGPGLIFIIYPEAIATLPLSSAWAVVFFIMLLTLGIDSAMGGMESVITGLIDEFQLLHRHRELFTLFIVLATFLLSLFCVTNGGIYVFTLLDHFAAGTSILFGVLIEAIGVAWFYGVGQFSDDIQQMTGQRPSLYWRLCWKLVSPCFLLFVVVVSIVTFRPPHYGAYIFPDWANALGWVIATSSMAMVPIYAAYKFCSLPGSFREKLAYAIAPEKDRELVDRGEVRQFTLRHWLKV
Chain of Sodium-dependent noradrenaline transporter (P23975 whole entry): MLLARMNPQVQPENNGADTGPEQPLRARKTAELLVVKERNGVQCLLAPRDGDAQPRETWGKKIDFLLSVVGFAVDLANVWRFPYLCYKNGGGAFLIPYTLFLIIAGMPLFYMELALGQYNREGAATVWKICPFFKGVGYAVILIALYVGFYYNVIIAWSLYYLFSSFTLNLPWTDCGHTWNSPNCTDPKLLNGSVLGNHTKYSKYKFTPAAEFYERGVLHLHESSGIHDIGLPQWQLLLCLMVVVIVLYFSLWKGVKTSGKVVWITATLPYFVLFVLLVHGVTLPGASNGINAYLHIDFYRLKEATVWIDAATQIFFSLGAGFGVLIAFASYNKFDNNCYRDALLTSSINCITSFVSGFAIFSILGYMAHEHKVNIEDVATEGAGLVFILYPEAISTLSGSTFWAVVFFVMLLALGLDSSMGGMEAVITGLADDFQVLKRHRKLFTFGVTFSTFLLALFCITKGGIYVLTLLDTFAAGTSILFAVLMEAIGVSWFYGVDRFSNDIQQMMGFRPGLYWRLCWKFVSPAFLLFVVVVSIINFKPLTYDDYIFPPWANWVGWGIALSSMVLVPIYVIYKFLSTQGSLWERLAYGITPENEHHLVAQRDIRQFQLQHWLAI

Ki [1] [µM]	Ki [2] [µM]	Ki [3] [µM]	Structure (SMILES)
7.55	2.12	–	CCNCc1ccccc1Sc1ccc(C)cc1N
3.82	2.91	–	C=CCNCc1ccccc1Sc1ccc(C)cc1N
4.33	> 10	0.518	Cc1ccc(Sc2ccccc2CNCCCF)c(N)c1
